Source: ChEMBL document CHEMBL4828740, “Discovery of Quinoxaline-Based P1-P3 Macrocyclic NS3/4A Protease Inhibitors with Potent Activity against Drug-Resistant Hepatitis C Virus Variants” (J Med Chem, 2021)

test system: Hepatitis C virus; test: Antiviral activity against HCV genotype 1b infected in human Huh7 cells incubated for 96 hrs by luciferase assay; format: functional, organism-based, Hepacivirus hominis; conditions: Huh-7, 96 h
How it was run: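 Con1 (GT-1b) luciferase reporter replicon carrying the H77 (GT-1a) NS3 protease region, either WT or with A156T or D168A introduced by megaprimer mutagenesis. Cured Huh7 cells grown in DMEM with 10% heat-inactivated FBS and 0.1 mM non-essential amino acids. Cells electroporated with replicon RNA and kept with serially diluted inhibitor.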

Structure (SMILES) | EC50
COc1ccc2nc(O[C@@H]3C[C@H]4C(=O)N[C@]5(C(=O)NS(=O)(=O)C6(C)CC6)C[C@H]5/C=C/CCCCC[C@H](NC(=O)OC(C)(C)C)C(=O)N4C3)c(C(F)(F)F)nc2c1 | 0.9 nM
CCC(C)(C)OC(=O)N[C@H]1CCCCC/C=C/[C@@H]2C[C@@]2(C(=O)NS(=O)(=O)C2(C)CC2)NC(=O)[C@@H]2C[C@@H](Oc3nc4ccc(OC)cc4nc3C(F)(F)F)CN2C1=O | 1.5 nM
COc1ccc2nc(O[C@@H]3C[C@H]4C(=O)N[C@]5(C(=O)NS(=O)(=O)C6(C)CC6)C[C@H]5/C=C/CCCCC[C@H](NC(=O)OCC5(C)CC5(F)F)C(=O)N4C3)c(C(F)(F)F)nc2c1 (stereo partly specified) | 2.7 nM
COc1ccc2nc(C)c(O[C@@H]3C[C@H]4C(=O)N[C@]5(C(=O)NS(=O)(=O)C6(C)CC6)C[C@H]5/C=C/CCCCC[C@H](NC(=O)O[C@@H]5CCC[C@H]5F)C(=O)N4C3)nc2c1 | 0.4 nM
COc1ccc2nc(C)c(O[C@@H]3C[C@H]4C(=O)N[C@]5(C(=O)NS(=O)(=O)C6(C)CC6)C[C@H]5/C=C/CCCCC[C@H](NC(=O)OC5(C(F)(F)F)CCC5)C(=O)N4C3)nc2c1 | 0.3 nM

target: T1, Hepatitis C virus serine protease, NS3/NS4A (Hepatitis C virus, UniProt A3EZI9+D2K2A8); test: Inhibition of HCV GT-1a NS3/4a protease using Ac-DE-D(Edans)-EE-Abu-c-[COO]-AS-K(Dabcy1)-NH2 preincubated for 1 hr followed by substrate addition; format: protein complex, Hepatitis C virus subtype 1a; conditions: not given

Structure (SMILES) | Ki
COc1ccc2nc(O[C@@H]3C[C@H]4C(=O)N[C@]5(C(=O)NS(=O)(=O)C6(C)CC6)C[C@H]5/C=C/CCCCC[C@H](NC(=O)OC(C)(C)C)C(=O)N4C3)c(C(F)(F)F)nc2c1 | 5.8 nM
CCC(C)(C)OC(=O)N[C@H]1CCCCC/C=C/[C@@H]2C[C@@]2(C(=O)NS(=O)(=O)C2(C)CC2)NC(=O)[C@@H]2C[C@@H](Oc3nc4ccc(OC)cc4nc3C(F)(F)F)CN2C1=O | 2.7 nM
COc1ccc2nc(O[C@@H]3C[C@H]4C(=O)N[C@]5(C(=O)NS(=O)(=O)C6(C)CC6)C[C@H]5/C=C/CCCCC[C@H](NC(=O)OCC5(C)CC5(F)F)C(=O)N4C3)c(C(F)(F)F)nc2c1 (stereo partly specified) | 2.1 nM
COc1ccc2nc(C)c(O[C@@H]3C[C@H]4C(=O)N[C@]5(C(=O)NS(=O)(=O)C6(C)CC6)C[C@H]5/C=C/CCCCC[C@H](NC(=O)O[C@@H]5CCC[C@H]5F)C(=O)N4C3)nc2c1 | 2.3 nM
COc1ccc2nc(C)c(O[C@@H]3C[C@H]4C(=O)N[C@]5(C(=O)NS(=O)(=O)C6(C)CC6)C[C@H]5/C=C/CCCCC[C@H](NC(=O)OC5(C(F)(F)F)CCC5)C(=O)N4C3)nc2c1 | 1.5 nM

test system: Hepatitis C virus; test: Antiviral activity against HCV genotype 1b harboring A156T mutant infected in human Huh7 cells incubated for 96 hrs by luciferase assay; format: functional, organism-based, Hepacivirus hominis; conditions: subtype 1b, Huh-7, 96 h
How it was run: (§1)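 Con1 (GT-1b) luciferase reporter replicon carrying the H77 (GT-1a) NS3 protease region, with the mutation introduced by megaprimer site-directed mutagenesis. Cured Huh7 cells were grown in DMEM with 10% heat-inactivated FBS and 0.1 mM non-essential amino acids, electroporated with replicon RNA transcripts, and kept with serially diluted inhibitor. EC50 was taken directly from the inhibition curves.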

Structure (SMILES) | EC50
COc1ccc2nc(O[C@@H]3C[C@H]4C(=O)N[C@]5(C(=O)NS(=O)(=O)C6(C)CC6)C[C@H]5/C=C/CCCCC[C@H](NC(=O)OC(C)(C)C)C(=O)N4C3)c(C(F)(F)F)nc2c1 | 12 nM
CCC(C)(C)OC(=O)N[C@H]1CCCCC/C=C/[C@@H]2C[C@@]2(C(=O)NS(=O)(=O)C2(C)CC2)NC(=O)[C@@H]2C[C@@H](Oc3nc4ccc(OC)cc4nc3C(F)(F)F)CN2C1=O | 10 nM
COc1ccc2nc(O[C@@H]3C[C@H]4C(=O)N[C@]5(C(=O)NS(=O)(=O)C6(C)CC6)C[C@H]5/C=C/CCCCC[C@H](NC(=O)OCC5(C)CC5(F)F)C(=O)N4C3)c(C(F)(F)F)nc2c1 (stereo partly specified) | 130 nM
COc1ccc2nc(C)c(O[C@@H]3C[C@H]4C(=O)N[C@]5(C(=O)NS(=O)(=O)C6(C)CC6)C[C@H]5/C=C/CCCCC[C@H](NC(=O)O[C@@H]5CCC[C@H]5F)C(=O)N4C3)nc2c1 | 12 nM
COc1ccc2nc(C)c(O[C@@H]3C[C@H]4C(=O)N[C@]5(C(=O)NS(=O)(=O)C6(C)CC6)C[C@H]5/C=C/CCCCC[C@H](NC(=O)OC5(C(F)(F)F)CCC5)C(=O)N4C3)nc2c1 | 5.9 nM

test system: Hepatitis C virus; test: Antiviral activity against HCV genotype 3a infected in human Huh7.5 cells incubated for 72 hrs by luciferase assay; format: functional, organism-based, Hepacivirus hominis; conditions: subtype 3a, Huh7.5, 72 h
How it was run: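 Huh7.5 cells stably harboring the GT-3a replicon S52/SG-Feo SHI, seeded at 8,000 cells/well. Cells lysed in 1X Passive Lysis Buffer and luciferase activity measured. EC50 taken from drug inhibition curves.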

Structure (SMILES) | EC50
COc1ccc2nc(C)c(O[C@@H]3C[C@H]4C(=O)N[C@]5(C(=O)NS(=O)(=O)C6(C)CC6)C[C@H]5/C=C/CCCCC[C@H](NC(=O)OC5(C(F)(F)F)CCC5)C(=O)N4C3)nc2c1 | 310 nM

target: T1, Hepatitis C virus serine protease, NS3/NS4A; test: Inhibition of HCV GT-3a NS3/4a protease using Ac-DE-D(Edans)-EE-Abu-c-[COO]-AS-K(Dabcy1)-NH2 preincubated for 1 hr followed by substrate addition; format: protein-complex assay, Hepatitis C virus subtype 3a; conditions: not given

Structure (SMILES) | Ki
COc1ccc2nc(O[C@@H]3C[C@H]4C(=O)N[C@]5(C(=O)NS(=O)(=O)C6(C)CC6)C[C@H]5/C=C/CCCCC[C@H](NC(=O)OC(C)(C)C)C(=O)N4C3)c(C(F)(F)F)nc2c1 | 230 nM
CCC(C)(C)OC(=O)N[C@H]1CCCCC/C=C/[C@@H]2C[C@@]2(C(=O)NS(=O)(=O)C2(C)CC2)NC(=O)[C@@H]2C[C@@H](Oc3nc4ccc(OC)cc4nc3C(F)(F)F)CN2C1=O | 240 nM
COc1ccc2nc(O[C@@H]3C[C@H]4C(=O)N[C@]5(C(=O)NS(=O)(=O)C6(C)CC6)C[C@H]5/C=C/CCCCC[C@H](NC(=O)OCC5(C)CC5(F)F)C(=O)N4C3)c(C(F)(F)F)nc2c1 (stereo partly specified) | 336 nM
COc1ccc2nc(C)c(O[C@@H]3C[C@H]4C(=O)N[C@]5(C(=O)NS(=O)(=O)C6(C)CC6)C[C@H]5/C=C/CCCCC[C@H](NC(=O)O[C@@H]5CCC[C@H]5F)C(=O)N4C3)nc2c1 | 216 nM
COc1ccc2nc(C)c(O[C@@H]3C[C@H]4C(=O)N[C@]5(C(=O)NS(=O)(=O)C6(C)CC6)C[C@H]5/C=C/CCCCC[C@H](NC(=O)OC5(C(F)(F)F)CCC5)C(=O)N4C3)nc2c1 | 96 nM

test system: Hepatitis C virus; test: Antiviral activity against HCV genotype 1b harboring D168A mutant infected in human Huh7 cells incubated for 96 hrs by luciferase assay; format: functional, organism-based, Hepacivirus hominis; conditions: subtype 1b, Huh-7, 96 h; how it was run: as §1

Structure (SMILES) | EC50
COc1ccc2nc(O[C@@H]3C[C@H]4C(=O)N[C@]5(C(=O)NS(=O)(=O)C6(C)CC6)C[C@H]5/C=C/CCCCC[C@H](NC(=O)OC(C)(C)C)C(=O)N4C3)c(C(F)(F)F)nc2c1 | 4.7 nM
CCC(C)(C)OC(=O)N[C@H]1CCCCC/C=C/[C@@H]2C[C@@]2(C(=O)NS(=O)(=O)C2(C)CC2)NC(=O)[C@@H]2C[C@@H](Oc3nc4ccc(OC)cc4nc3C(F)(F)F)CN2C1=O | 11 nM
COc1ccc2nc(O[C@@H]3C[C@H]4C(=O)N[C@]5(C(=O)NS(=O)(=O)C6(C)CC6)C[C@H]5/C=C/CCCCC[C@H](NC(=O)OCC5(C)CC5(F)F)C(=O)N4C3)c(C(F)(F)F)nc2c1 (stereo partly specified) | 8.5 nM
COc1ccc2nc(C)c(O[C@@H]3C[C@H]4C(=O)N[C@]5(C(=O)NS(=O)(=O)C6(C)CC6)C[C@H]5/C=C/CCCCC[C@H](NC(=O)O[C@@H]5CCC[C@H]5F)C(=O)N4C3)nc2c1 | 43 nM
COc1ccc2nc(C)c(O[C@@H]3C[C@H]4C(=O)N[C@]5(C(=O)NS(=O)(=O)C6(C)CC6)C[C@H]5/C=C/CCCCC[C@H](NC(=O)OC5(C(F)(F)F)CCC5)C(=O)N4C3)nc2c1 | 25 nM
